Source: PubChem (several laboratories)
Compounds with a hit are over-represented: about 2.3% of the library has one in this group of screens.
PREPL inh – inhibits the human prolyl oligopeptidase-like enzyme. Q4J6C6. recombinant PREPL, fluorescence polarization activity-based probe. inhibition, % at 5.96 µM. 320,000 tested, 0.68% active;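 further: 0% = enzyme with DMSO and 100% = wells lacking enzyme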
CTSL1 counter – counter-screen for PFM18AAP inhibitors: inhibitors of F. hepatica cathepsin L1; recombinant F. hepatica cathepsin L1, Z-Leu-Arg-MCA fluorescence; inhibition, % at 5.96 µM; 300,000 tested, 0.49% active;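 active means inhibition above the mean of all tested compounds plus 3 SD, set per screening campaign, cut at about 17% in these data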;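 further: 0% = plate median of test compound wells and 100% = 1 µM Z-Phe-Ala-diazomethylketone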
UCH37 DUB inh – inhibitors of human deubiquitinating enzyme UCH37. Q9Y5K5. purified proteasome/UCH37, Ub-AMC cleavage fluorescence. inhibition, % (test concentration not listed). 330,000 tested, 0.33% active;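 active means mean inhibition over replicate wells above about 20%, limit read from the data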;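 further: 0% = compound-free wells with enzyme and 100% = wells lacking proteasome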
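Material: human UCH37 enzyme supplied as purified proteasome complex / Amount: 0.15 nM proteasome as dispensed / Buffer or medium: pH 7.4 Tris-HCl (50 mM) with ovalbumin, ATP-MgCl2, DTT / Times: preincubation 30 min, reaction 25 min, room temperature / Technique: AMC fluorescence from Ub-AMC cleavage, excitation 355 nm, emission 460 nm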
PP1 inh – counter-screen for PP5 inhibitors: inhibitors of human PP1-alpha. P62136. purified PP1alpha, OMFP fluorescence. inhibition, % at 6.7 µM. 320,000 tested, 0.9% active;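 active means inhibition above the mean inhibition of all tested compounds plus 3 SD, computed separately for each screening campaign, cut at about 15% in these data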
Target sequence (P62136 whole entry, looked up): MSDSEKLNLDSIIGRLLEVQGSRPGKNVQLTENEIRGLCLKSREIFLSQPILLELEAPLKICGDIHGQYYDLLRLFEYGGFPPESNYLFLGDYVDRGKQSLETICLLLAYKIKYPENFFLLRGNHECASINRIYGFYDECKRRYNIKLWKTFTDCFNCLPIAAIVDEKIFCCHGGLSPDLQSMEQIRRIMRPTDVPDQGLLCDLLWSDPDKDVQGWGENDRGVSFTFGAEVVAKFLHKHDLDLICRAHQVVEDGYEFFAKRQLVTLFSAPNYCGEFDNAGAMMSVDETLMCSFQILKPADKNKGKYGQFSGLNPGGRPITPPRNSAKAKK
PP5 primary – blocks human protein phosphatase 5 activity; P53041; purified PP5c, OMFP substrate fluorescence; inhibition, % at 6.7 µM; 320,000 tested, 0.18% active; AID 1987;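 active means inhibition above the campaign's mean inhibition across all tested compounds plus 3 SD, cut at about 9.5% in these data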;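 further: 0% = DMSO only and 100% = 100 µM cantharidin control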
UBC13 polyUb – human UBC13 polyubiquitination inhibition | inhibition, % at 20 µM | AID 485273 | P61088 | UBC13 polyubiquitin chain formation, TR-FRET | 330,000 tested, 0.47% active; in the data active means inhibition above about 45%, passing the limit was not always enough
PREPL inh cf – confirmation of human PREPL enzyme inhibitors. inhibition, % at 5.96 µM. 2,000 tested, 67% active. recombinant PREPL, fluorescence polarization activity probe. shares compounds with PREPL inh;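 further: 0% = protein with DMSO and 100% = wells lacking protein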
Casp3 UBC13 ctr – inhibits human caspase-3 in UBC13 counter-screen. inhibition, % at 20 µM. Recombinant caspase-3, Caspase-Glo 3/7 luminescence, 60 min. shares compounds with UBC13 polyUb. 1,400 tested, 4% active. AID 488856;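 active means mean inhibition across replicates above about 26%, limit read from the data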;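 further: plate controls were DMSO with caspase-3 for no effect and DMSO wells lacking enzyme for full effect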
Target sequence (P42574 whole entry, looked up): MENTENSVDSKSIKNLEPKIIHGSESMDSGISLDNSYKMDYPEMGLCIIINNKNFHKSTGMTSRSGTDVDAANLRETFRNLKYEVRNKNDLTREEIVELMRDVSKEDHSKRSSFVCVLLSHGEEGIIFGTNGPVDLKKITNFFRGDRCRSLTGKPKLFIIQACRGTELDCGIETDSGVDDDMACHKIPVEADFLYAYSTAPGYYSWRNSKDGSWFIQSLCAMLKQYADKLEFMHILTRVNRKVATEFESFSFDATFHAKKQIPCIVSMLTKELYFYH
UBC13 confirm – human UBC13 polyubiquitin inhibition, confirmed; UBC13 polyubiquitination, TR-FRET, biochemical; shares compounds with UBC13 polyUb; inhibition, % at 10 µM; 1,400 tested, 68% active; in the data active means inhibition above about 45%
Numbers without * were called inactive; . = no result shown. Unless noted, no stated cut-off is given here; in the data, active means inhibition above about 43%; inactive means the rest.

SMILES	PREPL inh	CTSL1 counter	UCH37 DUB inh	PP1 inh	PP5 primary	UBC13 polyUb	PREPL inh cf	Casp3 UBC13 ctr	UBC13 confirm
C#CCOCCOCCOCCNc1nc(N2CCN(C(=O)[C@H]([C@@H](C)CC)n3cc([C@@H](N)CC(C)C)nn3)CC2)nc(N2CCN(C(=O)[C@H](Cc3ccc(O)cc3)n3cc([C@@H](N)C(C)CC)nn3)CC2)n1 (stereo partly drawn)	-4	8	0	14	-6	57*	.	0	51*
COc1cc(/C=C/C(=O)OC(C)C(=O)Nc2ccc(Cl)cn2)ccc1OC(F)F (stereo not drawn)	-6	.	-2	.	.	-11	.	.	.
CC[C@@H](C)[C@@H]1CN([C@@H](CN2CCC[C@H]2CN2C(N)=NC[C@H]2C(C)C)C(C)C)C(=N)N1CCCC1CCCC1	54*	.	5	.	.	53*	50*	0	56*
COc1ccc(OC)c(C(O)=CC(=O)C(=O)Nc2cc(C)ccc2OC)c1	.	.	5	.	.	.	.	.	.
Cc1nn(C)c(C)c1NC(=O)COc1ccc(Cl)cc1Br	21	.	3	-1	1	-5	.	.	.
COc1ccc(C=Nn2cncn2)cc1COc1ccc(NC(C)=O)cc1	.	.	2	.	.	.	.	.	.
COc1cc(C=NNC(=O)COc2c(C)cc([N+](=O)[O-])cc2C)ccc1OC(=O)c1ccccc1Br	.	.	3	.	.	.	.	.	.
COc1ccc(C(=O)NC(=S)NNC(=O)c2ccc(NC(C)=O)cc2)cc1Br	-7	2	4	-2	-1	71*	.	1	104*
COc1ccc2c(c1)C(=O)c1ccccc1CO2	-4	1	0	2	0	9	.	.	.
C#CCOCCOCCOCCNc1nc(N2CCOCC2)nc(N2CCN(C(=O)[C@H](Cc3ccc(O)cc3)n3cc([C@@H](N)CC(C)C)nn3)CC2)n1	-4	-1	0	2	2	22	.	.	.
CCOc1ccccc1NC(=O)CN1CCC(C(=O)c2ccc(F)cc2)CC1	11	0	6	-3	4	73*	.	0	78*
CCC[C@@H](CN1CCC[C@H]1CN1C(N)=NC[C@H]1CC(C)C)N1C[C@@H]([C@H](C)CC)N(CCCC2CCCC2)C1=N	46*	.	3	.	.	78*	45*	2	83*
C#CCOCCOCCOCCNc1nc(N2CCN(C(=O)C(Cc3ccc(O)cc3)n3cc(C(N)CC(C)C)nn3)CC2)nc(N2CCN(C(=O)C(Cc3cc4ccccc4[nH]3)n3cc(C(N)Cc4ccc(O)cc4)nn3)CC2)n1 (stereo not drawn)	52*	-2	3	17*	2	78*	51*	-1	59*
CCn1c2ccccc2c2nc3ccccc3nc21	1	3	-44	-1	1	66*	.	48*	-1
CCC[C@@H](CN1CCC[C@H]1CN1C(N)=NC[C@H]1C(C)C)N1C[C@@H]([C@H](C)CC)N(CCCC2CCCC2)C1=N	59*	.	2	.	.	53*	54*	-2	42
Cc1ccccc1-n1c(SCC(=O)NN=C/C=C/c2ccccc2[N+](=O)[O-])nc2ccccc2c1=O	.	.	8	.	.	.	.	.	.
CN(C)CCCNC(=O)CC1C[C@H](C(=O)N2CCCCC2)[C@@]2(CCc3ccccc3)c3[nH]c4ccccc4c3CCN2C1=O (stereo partly drawn)	28	.	3	.	.	47*	.	0	17
N#Cc1c(NC(=O)CSc2ccccn2)oc(-c2ccccc2)c1-c1ccccc1	-16	1	-1	7	-1	-5	.	.	.
C=CCN1CC(C)C(=NO)CC1C (stereo not drawn)	.	.	-1	.	.	.	.	.	.
COc1ccc(-c2nn(CCC#N)cc2C=NO)cc1OC	.	.	-1	.	.	.	.	.	.
C[n+]1ccccc1C=NO	.	.	2	.	.	.	.	.	.
CC(C)N1CCc2c(sc(NC(=O)c3ccc(S(=O)(=O)N4CCc5ccccc54)cc3)c2C(N)=O)C1	6	2	1	17*	4	50*	.	0	41
Oc1ccc(C=NN2CCN(Cc3ccccc3)CC2)cc1	.	.	2	.	.	.	.	.	.
Cn1c(SCC(=O)c2ccc(F)cc2)ncc(C(=O)Nc2ccccc2)c1=O	-7	2	-18	1	1	58*	.	79*	69*
COc1ccc(S(=O)(=O)NN=C(C)c2ccc(Cl)cc2)cc1	.	.	1	.	.	.	.	.	.
SMILES	PREPL inh	CTSL1 counter	UCH37 DUB inh	PP1 inh	PP5 primary	UBC13 polyUb	PREPL inh cf	Casp3 UBC13 ctr	UBC13 confirm
Cc1ccc(Nc2nnc(-c3ccccc3N)o2)cc1C	8	-1	-179	-5	0	46*	.	39*	2
CC1(C)Cc2c(sc(NC(=O)COc3ccc(Cl)cc3Cl)c2C(N)=O)C(C)(C)N1	-6	-3	-78	0	5	74*	.	-1	109*
Cc1ccc2c(n1)CC(C)(C)CC2=O	5	2	0	2	2	47*	.	-2	10
CC1CCC(C(C)C)C(OC(=O)Cn2c(-c3ccc(Br)cc3)[n+](C)c3ccccc32)C1 (stereo not drawn)	49*	1	10	6	-2	55*	44*	1	78*
CC1=CC(=O)C(C(C)C)=CC1=NOC(=O)c1cccc2nc(C)oc12	.	.	3	.	.	.	.	.	.
COc1cc2nc(Nc3ccc(C)c(Cl)c3)nc(N)c2cc1OC	72*	0	-29	9	6	111*	66*	25*	121*
C#CCOCCOCCOCCNc1nc(N2CCN(C(=O)CCCCCCCCCCNC(=O)Cn3cc(CCCCCN)nn3)CC2)nc(N2CCN(C(=O)CCCCCCCCCCNC(=O)[C@@H](CCC(=O)O)n3cc(CCCCCN)nn3)CC2)n1	44*	8	0	4	-1	96*	35	1	79*
O=C(NN=Cc1ccc(Br)cc1)c1cc[n+]([O-])cc1	.	.	8	.	.	.	.	.	.
O=C(COC(=O)c1cc(Cl)ccc1O)NCCNC(=O)COC(=O)c1cc(Cl)ccc1O	-4	5	-145	-2	-1	22	.	.	.
